Assay results taken from ChEMBL document CHEMBL1145462, “In vivo pharmacodynamic activity of the glycopeptide dalbavancin” (Antimicrob Agents Chemother, 2007).
Converted amounts (≈) assume the structure as drawn.

How the values were obtained:
Assay type in all cases: functional
Staphylococcus aureus [1] = assay: Antibacterial activity against Staphylococcus aureus ATCC 25923 by microdilution method
Summary of the method: (§1)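 MIC and MBC were determined by CLSI broth microdilution, in duplicate on at least two occasions. Staphylococci were grown in Mueller-Hinton broth and agar; pneumococci were plated on sheep blood agar.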

Staphylococcus aureus [2] = assay: Antibacterial activity against Staphylococcus aureus 33591 by microdilution method
Summary of the method: (§2)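 MICs in duplicate on at least two occasions by standard CLSI broth microdilution; S. aureus grown and quantified in Mueller-Hinton broth/agar.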

Staphylococcus aureus [3] = assay: Antibacterial activity against Staphylococcus aureus 307109 by microdilution method; summary of the method: as §1
Staphylococcus aureus [4] = assay: Antibacterial activity against Staphylococcus aureus 31005 by microdilution method; summary of the method: as §1
Staphylococcus aureus [5] = assay: Antibacterial activity against Staphylococcus aureus Smith by microdilution method; summary of the method: as §2

COc1cccc(OC)c1C(=O)N[C@@H]1C(=O)N2[C@@H]1SC(C)(C)[C@@H]2C(=O)O [METHICILLIN] was tested, and the MIC (Staphylococcus aureus [1]) was 0.12 µg/mL (≈ 0.315 µM), the MIC (Staphylococcus aureus [2]) was > 8 µg/mL and the MIC (Staphylococcus aureus [3]) was > 8 µg/mL. For the same molecule, the MIC (Staphylococcus aureus [4]) was 0.12 µg/mL (≈ 0.315 µM) and the MIC (Staphylococcus aureus [5]) was 0.12 µg/mL (≈ 0.315 µM).
